Data as given in ChEMBL document CHEMBL3414508, “A few atoms make the difference: synthetic, CD, NMR and computational studies on antiviral and antibacterial activities of glycopeptide antibiotic aglycon derivatives” (Eur J Med Chem, 2015).

How the values were obtained:
[1] = Cytotoxicity against MDCK cells after 72 hrs by microscopic analysis; assay type: cell-based, Canis lupus familiaris; details: dog
Method in brief: (§1)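 Uninfected MDCK cultures were run in parallel with serial compound dilutions for 72 h at 35°C. MCC is the concentration producing minimal changes in cell morphology, judged by microscopy. […] Means of 2 to 5 independent tests.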

[2] = Cytotoxicity against MDCK cells after 72 hrs by MTS assay; assay type: cell-based, Canis lupus familiaris; details: dog; method in brief: as §1
[3] = test system: Influenza A virus; experiment: Antiviral activity against Influenza A virus (A/Puerto Rico/8/34(H1N1)) infected in MDCK cells assessed as reduction of virus-induced cytopathic effect after 72 hrs by microscopic analysis; assay type: functional, organism-based; details: A/Puerto Rico/8/1934(H1N1)
Method in brief: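 Subconfluent MDCK cultures given serial compound dilutions together with virus at MOI 0.0004 PFU/cell. Incubation 72 h at 35°C. Means of 2 to 5 independent tests.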

[4] = test system: Influenza A virus; experiment: Antiviral activity against Influenza A virus (A/Puerto Rico/8/34(H1N1)) infected in MDCK cells assessed as cell viability after 72 hrs by MTS assay; assay type: functional, organism-based, A/Puerto Rico/8/1934(H1N1)
Method in brief: (§2)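 Subconfluent MDCK cultures given serial compound dilutions together with virus at MOI 0.0004 PFU/cell. Incubation 72 h at 35°C. […] Means of 2 to 5 independent tests.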

[5] = Antiviral activity against Influenza A virus (A/Hong Kong/7/1987(H3N2)) infected in MDCK cells assessed as reduction of virus-induced cytopathic effect after 72 hrs by microscopic analysis; assay type: functional, cell-based; method in brief: as §2
[6] = Antiviral activity against Influenza A virus (A/Hong Kong/7/1987(H3N2)) infected in MDCK cells assessed as cell viability after 72 hrs by MTS assay; assay type: functional, cell-based; method in brief: as §2
[7] = test system: Influenza B virus; experiment: Antiviral activity against Influenza B virus (B/Hong Kong/05/1972) infected in MDCK cells assessed as reduction of virus-induced cytopathic effect after 72 hrs by microscopic analysis; assay type: functional, cell-based; details: B/Hong Kong/05/1972, MDCK; method in brief: as §2
[8] = test system: Influenza B virus; experiment: Antiviral activity against Influenza B virus (B/Hong Kong/05/1972) infected in MDCK cells assessed as cell viability after 72 hrs by MTS assay; assay type: functional, cell-based; details: B/Hong Kong/05/1972, MDCK; method in brief: as §2
[9] = Influenza A virus, A/Puerto Rico/8/1934(H1N1), MDCK, 72 h

| Compound | MCC at 72 h [1] [µM] | CC50 at 72 h [2] [µM] | EC50 [3] [µM] | EC50 [4, 9] [µM] | EC50 [5] [µM] | EC50 [6] [µM] | EC50 [7] [µM] | EC50 [8] [µM] | EC50 ([4]; mdck) [µM] |
| --- | --- | --- | --- | --- | --- | --- | --- | --- | --- |
| COC(=O)[C@H]1NC(=O)[C@H]2NC(=O)[C@H](NC(=O)[C@@H]3NC(=O)[C@H]4NC(=O)[C@@H](Cc5ccc(c(Cl)c5)Oc5cc3cc(c5O)Oc3ccc(cc3Cl)[C@H]2O[C@@H]2O[C@H](CO)[C@@H](O)[C@H](O)[C@H]2NC(C)=O)NC(=O)[C@H](Nc2c(NCc3ccc(-c5ccccc5)cc3)c(=O)c2=O)c2ccc(O)c(c2)Oc2cc(O)cc4c2)c2ccc(O)c(c2)-c2c(O)cc(O)cc21 | 20 | 58 | > 100 | > 100 | > 100 | > 100 | > 100 | > 100 |  |
| COc1c(N[C@H]2C(=O)N[C@@H]3Cc4ccc(c(Cl)c4)Oc4cc5cc(c4O)Oc4ccc(cc4Cl)[C@@H](O)[C@@H]4NC(=O)[C@H](NC(=O)[C@@H]5NC(=O)[C@@H](NC3=O)c3cc(O)cc(c3)Oc3cc2ccc3O)c2ccc(O)c(c2)-c2c(O)cc(O)cc2[C@@H](C(=O)O)NC4=O)c(=O)c1=O | 100 | 49 | > 100 | > 100 | > 100 | > 100 | > 100 | > 100 |  |
| O=C1N[C@H]2C(=O)N[C@H]3C(=O)N[C@H](C(=O)N[C@H](C(=O)O)c4cc(O)cc(O)c4-c4cc3ccc4O)[C@H](O)c3ccc(c(Cl)c3)Oc3cc2cc(c3O)Oc2ccc(cc2Cl)C[C@H]2NC(=O)[C@H](Nc3c(NCc4ccc(-c5ccccc5)cc4)c(=O)c3=O)c3ccc(O)c(c3)Oc3cc(O)cc(c3)[C@@H]1NC2=O | 20 | 11 | > 100 | > 100 | > 100 | > 100 | > 100 | > 100 |  |
| COC(=O)[C@H]1NC(=O)[C@H]2NC(=O)[C@H](NC(=O)[C@@H]3NC(=O)[C@H]4NC(=O)[C@@H](Cc5ccc(c(Cl)c5)Oc5cc3cc(c5O)Oc3ccc(cc3Cl)[C@H]2O)NC(=O)[C@H](Nc2c(NCc3ccc(-c5ccccc5)cc3)c(=O)c2=O)c2ccc(O)c(c2)Oc2cc(O)cc4c2)c2ccc(O)c(c2)-c2c(O)cc(O)cc21 | 4 | 7.6 | > 100 | > 100 | > 100 | > 100 | > 100 | > 100 |  |
| COC(=O)[C@H]1NC(=O)[C@H]2NC(=O)[C@H](NC(=O)[C@@H]3NC(=O)[C@H]4NC(=O)[C@@H](Cc5ccc(cc5)Oc5cc3cc(c5O)Oc3ccc(cc3)[C@H]2O)NC(=O)[C@H](Nc2c(NCc3ccc(-c5ccccc5)cc3)c(=O)c2=O)c2ccc(O)c(c2)Oc2cc(O)cc4c2)c2ccc(O)c(c2)-c2c(O)cc(O)cc21 | 16 | 20 | 0.67 | 0.58 | 0.52 | 0.7 | > 100 | > 100 |  |
| NC12CC3CC(CC(C3)C1)C2 [AMANTADINE] | > 500 | > 500 |  | 453 | 2 | 1.8 | > 500 | > 500 |  |
| NC(=O)c1ncn([C@@H]2O[C@H](CO)[C@@H](O)[C@H]2O)n1 [RIBAVIRIN] | > 100 | > 100 |  |  | 12 | 12 | 7 | 3.4 | 8.9 |
| CC(N)C12CC3CC(CC(C3)C1)C2 (stereo not given) [RIMANTADINE] | > 500 | > 500 | 4 | 15 | 4 | 1.1 | > 500 | > 500 |  |
| N[C@H]1C(=O)N[C@@H]2Cc3ccc(c(Cl)c3)Oc3cc4cc(c3O)Oc3ccc(cc3Cl)[C@@H](O)[C@@H]3NC(=O)[C@H](NC(=O)[C@@H]4NC(=O)[C@@H](NC2=O)c2cc(O)cc(c2)Oc2cc1ccc2O)c1ccc(O)c(c1)-c1c(O)cc(O)cc1[C@@H](C(=O)O)NC3=O [TEICOPLANIN AGLYCON] | 100 | > 100 | > 100 | > 100 | > 100 | > 100 | > 100 | > 100 |  |
